MT1-MMP act inh: blockers of MT1-MMP proenzyme processing, primary screen, HT1080 RFP-PRO-GFP cells, GFP/RFP fluorescence; 0.061% of 360,000 active; GFP/RFP ratio fluorescence, overnight; percent of plate control window, DMSO zero; GFP/RFP ratio change, % at 20 µM;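 active = GFP/RFP ratio change of at least 30% with cell ATP level not reduced by more than half and red fluorescence within 50% of control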
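Test system: HT1080 cells expressing an RFP-PRO-GFP fluorescent reporter construct / Compound dosing: single-point 20 µM compound, 1% DMSO / Schedule: cells overnight before dosing, compound overnight, 37 °C, 5% CO2 / Evaluation: GFP/RFP fluorescence ratio / Control set: DMSO and RFP-L50D-GFP cell wells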
SKN-1 inh: suppressors of acrylamide-induced Pgst-4::GFP reporter in worms, primary screen, SKN-1 inhibitor project, whole organism, uHTS, GFP/RFP fluorescence ratio, strain VP596. C. elegans VP596 Pgst-4::GFP/RFP ratio, 24 h. inhibition, % at 21.8 µM. 0.49% of 360,000 active. AID 624304, 2012;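 active = interference check ratio from 0.5 to 1.5 plus GFP to RFP signal ratio inhibition reaching or exceeding a fixed threshold, cut at about 30% in these data, passing the limit was not always enough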
MsrA inh: bovine MsrA enzyme inhibitors, primary screen, biochemical, absorbance, HTS; Methionine sulfoxide reductase A (Bos taurus); purified bovine MsrA, absorbance read-out; inhibition, % at 15.5 µM; 0.75% of 360,000 active;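 also: 0% = vehicle wells with enzyme and 100% = reference inhibitor wells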
DAGLB inh: DAGLB lipase inhibitors, primary screen, biochemical, fluorescence, HTS; Diacylglycerol lipase-beta (Homo sapiens), Q8NCG7; HEK293T DAGLB membrane lysate, EnzChek fluorogenic substrate; inhibition, % at 5.17 µM; 0.059% of 340,000 active; AID 504411, 2011; in the data active = inhibition above about 34%;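 also: 0% = enzyme with vehicle and 100% = wells lacking enzyme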
Target sequence (Q8NCG7 whole entry, looked up): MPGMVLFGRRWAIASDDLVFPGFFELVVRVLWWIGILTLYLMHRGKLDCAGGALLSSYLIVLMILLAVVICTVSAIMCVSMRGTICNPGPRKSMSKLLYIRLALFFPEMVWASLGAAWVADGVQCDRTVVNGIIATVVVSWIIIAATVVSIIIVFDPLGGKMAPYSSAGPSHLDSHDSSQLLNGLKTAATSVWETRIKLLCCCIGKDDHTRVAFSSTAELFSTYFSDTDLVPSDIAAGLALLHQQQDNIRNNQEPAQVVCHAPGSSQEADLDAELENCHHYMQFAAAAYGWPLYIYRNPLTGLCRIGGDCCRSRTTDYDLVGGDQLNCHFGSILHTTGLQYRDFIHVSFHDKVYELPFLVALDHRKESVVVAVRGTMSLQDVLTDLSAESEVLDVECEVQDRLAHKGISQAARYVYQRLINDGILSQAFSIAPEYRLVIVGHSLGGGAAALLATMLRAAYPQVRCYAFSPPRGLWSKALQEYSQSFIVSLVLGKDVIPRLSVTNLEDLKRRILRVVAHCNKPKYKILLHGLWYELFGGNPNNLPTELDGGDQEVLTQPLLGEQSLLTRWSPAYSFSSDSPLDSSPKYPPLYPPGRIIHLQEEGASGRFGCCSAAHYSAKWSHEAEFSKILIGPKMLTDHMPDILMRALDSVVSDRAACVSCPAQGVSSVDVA
beta cell repl: inducers of MIN6 beta-cell proliferation, primary screen, ATP luminescence, uHTS; MIN6 cells proliferation, ATPlite luminescence, 48 h; cells starved in 0.2% serum; 100% = growth in 10% serum; proliferation, % at 10 µM; 0.29% of 330,000 active; AID 2380, 2010;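 active = compounds whose signal lies at least 3.5 SD above the mean of all wells on their plate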;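 also: 0% = DMSO-treated cells in low-serum medium and 100% = 10% serum control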
MsrA act: bovine MsrA enzyme activators, primary screen, biochemical, absorbance, HTS. activation, % at 10.6 µM. purified bovine MsrA, absorbance read-out. 0.3% of 360,000 active; in the data active = activation above about 7.5%;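 also: 0% = vehicle and 100% = reference activator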
DAGLB confirm: DAGLB lipase inhibitors, retest, confirmation, biochemical, fluorescence, HEK293T membranes. shares compounds with DAGLB inh. HEK293T DAGLB membrane lysate, EnzChek fluorogenic substrate. inhibition, % at 5.17 µM. 73% of 190 active. AID 504445, 2011;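 active = mean inhibition over triplicate wells above a set limit taken from the primary lipase screen, cut at about 34% in these data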;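 also: 0% = DAGLB with DMSO and 100% = wells lacking DAGLB enzyme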
MsrA activ conf: bovine MsrA activators, retest, confirmation, biochemical, absorbance, HTS | shares compounds with MsrA act | purified bovine MsrA, absorbance read-out | activation, % at 10.6 µM | 12% of 1,000 active | AID 602270, 2012; in the data active = activation above about 4%;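 also: enzyme coupled to thioredoxin and thioredoxin reductase with NADPH; 0% = vehicle wells and 100% = reference activator wells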
MT1-MMP act val: MT1-MMP activation inhibitors, hit retest, confirmation, single concentration, fluorescence, HT1080 RFP-PRO-GFP cells; shares compounds with MT1-MMP act inh; GFP and RFP fluorescence ratio, overnight; inhibition, % at 20 µM; 10% of 200 active; AID 652235, 2013;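 active = inhibition of at least 50% in the primary cell screen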
MsrA conf: bovine MsrA inhibitors, retest, confirmation, biochemical, absorbance, HTS; shares compounds with MsrA inh; purified bovine MsrA, absorbance read-out; inhibition, % at 15.5 µM; 41% of 2,300 active; AID 651822, 2012;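 also: coupled to thioredoxin reductase with NADPH and selenocystamine and DMSO as substrate; 0% = vehicle only and 100% = full effect of reference inhibitor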
* = called active by the depositor; · = no result given; ! = repeats disagree. Most compounds without a hit are left out; they make up all but 1.8% or so of the library. Rule as the data show it, unless noted: active = inhibition above about 4.5%; inactive = the rest.

SMILES	MT1-MMP act inh	SKN-1 inh	MsrA inh	DAGLB inh	beta cell repl	MsrA act	others
Cc1cc(C)c2nc(-c3ccccc3)ccc2c1	0	11	-1	·	·	-4
CC1CCN(C(=O)c2ncn3c2C(=O)N[C@H](C)C3)CC1	·	·	1	·	·	·
O=[N+]([O-])c1cc(Br)c(O)c(C=Nc2ccc(N3CCOCC3)cc2)c1	40*	4	1	11	-4	10*	MsrA activ conf=7.8*;MT1-MMP act val=4
CON(Cc1ccccc1)S(=O)(=O)c1ccccc1Br	·	·	1	·	·	·
COc1cc2c(cc1OC)C(COc1ccc(F)cc1)N(C(C)=O)CC2 (stereo not drawn)	3	8	-1	-3	-1	-2
c1ccc(N=NC2=NN(c3ccccc3)CS2)cc1	21	35	-1	41*	·	-4	DAGLB confirm=55*
CC(=O)Nc1sc(N/N=C/c2ccccc2)nc1-c1ccc(C)cc1	2	8	0	-1	-1	0
CC(C)(C)OC(=O)N1CCC(C(=O)Nc2cccc(C(=O)NCCCCc3ccccc3)c2)CC1	-2	11	0	-2	·	-1
COc1ccc(OCC(=O)OCC(=O)NCC2CCCCC2)cc1	-2	-5	0	-8	-3	-11
CCc1ccc(S(=O)(=O)/N=C2\C=C(Nc3ccc(O)cc3)C(=O)c3ccccc32)cc1	-6	6	·	40*	-4	3	DAGLB confirm=51*
CC(=O)c1cccc(NC(=O)c2ccc([N+](=O)[O-])o2)c1	3	1	1	1	-3	4
C[C@H](O)[C@@H]1CN2CCc3ccc(-c4ccc5c(c4)OCO5)cc3[C@@H]2C[C@@H]1N(C)Cc1cc(Cl)cc(Cl)c1	·	·	0	·	·	·
CCN(CC)c1ccc(C(=C2C=CC(=[N+](CC)CC)C=C2)c2ccc(N(CC)CC)cc2)cc1	143*	3	-1	53*	·	-5	DAGLB confirm=105*;MT1-MMP act val=126*
O=C(O)c1cccc(N=NN2CCOCC2)c1	2	0	1	·	2	-12
COc1cc(/C=N/Nc2ccc(C(=O)O)cc2)cc(OC)c1OC	17	4	3	0	-2	-2
COc1ccc(C=NNc2ccc(S(=O)(=O)Nc3ccccc3C(=O)O)cc2[N+](=O)[O-])c(OC)c1	27	7	·	43*	-4	-7	DAGLB confirm=43*
O=C(CSc1ncn[nH]1)c1ccc2c(c1)OCCO2	-2	-4	0	-2	-4	3
O=C1c2ccccc2C(=O)c2c1cccc2N1CCCC1	25	31	36*	36*	·	2	DAGLB confirm=39*;MsrA conf=0
COCCNC(=S)N(C)[C@H]1C[C@H]2c3[nH]c4c(-c5ccc6c(c5)OCO6)cccc4c3CCN2C(=O)[C@H]1[C@H](C)O	·	·	-2	·	·	·
Cc1cc(NC(=O)CSc2nnc3ccccn23)no1	-1	-4	-1	-1	-3	-2
CC(Oc1ccccc1Cl)C(=O)N1CCCN(C)CC1 (stereo not drawn)	-2	32	-1	-1	-4	-3
CSc1ncccc1C(=O)OCC(=O)NCCCc1ccccc1	-3	7	0	-2	-2	-2
CC(=O)c1c(C)oc2ccc(NS(=O)(=O)c3ccc(O)c(C(=O)O)c3)cc12	4	-3	0	57*	-1	-10	DAGLB confirm=53*
Nc1[nH]c(C(=O)c2ccc(Cl)cc2)c(-c2ccc(Br)cc2)c1C(=O)NCc1ccc(Cl)cc1Cl	·	·	0	·	·	·
COc1nc(-c2cnccn2)sc1C	-1	1	0	-1	-4	-7
SMILES	MT1-MMP act inh	SKN-1 inh	MsrA inh	DAGLB inh	beta cell repl	MsrA act	others
CCc1ccc(S(=O)(=O)/N=C2\C=C(Nc3cccc(C(=O)O)c3)C(=O)c3ccccc32)cc1	15	18	52*	47*	-3	1	DAGLB confirm=30;MsrA conf=53*
C/C(=N/Nc1ccccc1C(=O)O)c1cccs1	0	0	4	7	-2	16*	MsrA activ conf=-3
Cc1cc(C)c(S(=O)(=O)/N=C2\C=C(Nc3ccc(C(=O)O)cc3)C(=O)c3ccccc32)c(C)c1	16	-11	19*	36*	-4	-1	DAGLB confirm=39*;MsrA conf=21*
CS(=O)(=O)Nc1cccc(-c2cn3c(n2)SCC3)c1	2	-17	1	-2	-3	-10
COc1ccc(Nc2ccc(C(F)(F)F)cc2[N+](=O)[O-])cn1	3	14	24*	7	-2	13*	MsrA activ conf=1;MsrA conf=18*
COc1ccc(-n2cc(CN3CCC(OC)CC3)c(-c3cccc(F)c3)n2)cc1	-4	-10	0	-1	1	8.2*	MsrA activ conf=-4
O=C1CC(c2ccccc2)=C(c2ccccc2)C1	-1	0	0	71*	·	-1	DAGLB confirm=-5
Cc1cc(C(=O)O)ccc1-c1ccc(/C=N/n2cnnc2)o1	-1	2	9.2*	-1	1	8.4*	MsrA activ conf=-6;MsrA conf=6.5*
C/C(=N\Nc1ccc(Cl)c(C(=O)O)c1)c1cccs1	-3	1	2	2	0	0

Screening results (PubChem BioAssay)
